Consider ten compounds from ChEMBL document CHEMBL1140138, “Novel opioid peptide derived antagonists containing (2S)-2-methyl-3-(2,6-dimethyl-4-carbamoylphenyl)propanoic acid [(2S)-Mdcp]” (J Med Chem, 2008).

The target in test [1] is Mu-type opioid receptor (Cavia porcellus) (UniProt P97266). Nature of the test: (§1) Antagonist activity against mu opioid receptor in guinea pig ileum assessed as effect on TAPP-induced response. Type of test: functional, tissue-based. Summed up: (§2)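 Isolated tissue bioassays: mu and kappa antagonism measured in guinea pig ileum, delta antagonism in mouse vas deferens. Antagonist potency expressed as Ke (nM).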

Test [2] has as its target Kappa-type opioid receptor (Cavia porcellus) (UniProt P41144). Put plainly: Antagonist activity against kappa opioid receptor in guinea pig ileum assessed as effect on U50488-induced response. It counts as functional, tissue-based. Summed up: as §2
Test [3] has as its target Delta-type opioid receptor (Mus musculus) (UniProt P32300). Nature of the test: (§3) Antagonist activity against delta opioid receptor in mouse vas deference assessed as effect on DPDPE-induced response. Type of test: functional. Summed up:
as §2

Test [4] concerns the target Mu-type opioid receptor (Rattus norvegicus, UniProt P33535). Nature of the test: Displacement of [3H]DAMGO from mu opioid receptor in rat brain membrane. It counts as cell membranes. The procedure, abridged:
(§4)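 Opioid receptor binding in rat brain membrane preparations. Affinity expressed as Ki (nM).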

Test [5] has as its target Kappa-type opioid receptor (Cavia porcellus, UniProt P41144). Put plainly: Displacement of [3H]U69593 from kappa opioid receptor in guinea pig brain membrane. Type of test: cell membranes. A general note: In a radioligand displacement assay an active substance lowers the binding of a labelled ligand.
Test [6] deals with Delta-type opioid receptor (Rattus norvegicus, UniProt P33533). Nature of the test: Displacement of [3H]DSLET from delta opioid receptor in rat brain membrane. Type of test: cell membranes. The procedure, abridged: as §4
Test [7] has as its target Mu-type opioid receptor (Cavia porcellus, UniProt P97266). Described as §1. It counts as functional, tissue-based. Summed up: as §2
The target of test [8] is Delta-type opioid receptor (Mus musculus, UniProt P32300). Described as §3. Type of test: functional. Summed up: as §2

The structures appear in SMILES notation. Bridge positions count the residues as written; N and C are the ends. Square brackets hold non-standard residues; d marks the D form. Peptide text beside a SMILES is read from it. * marks the point of attachment. Phe(4-NO2) = N[C@@H](Cc1ccc([N+](=O)[O-])cc1)C(=O)O; X1 = Cc1cc(C(N)=O)cc(C)c1C[C@H](C)C(=O)*; Phe(4-F) = N[C@@H](Cc1ccc(F)cc1)C(=O)O; d2Nal = N[C@H](Cc1ccc2ccccc2c1)C(=O)O; Dmt = Cc1cc(O)cc(C)c1C[C@H](N)C(=O)O; dPen = CC(C)(S)[C@@H](N)C(=O)O; Pen = CC(C)(S)[C@H](N)C(=O)O; Sar = CNCC(=O)O

Delta-type opioid receptor (Mus musculus), sequence (P32300 whole entry): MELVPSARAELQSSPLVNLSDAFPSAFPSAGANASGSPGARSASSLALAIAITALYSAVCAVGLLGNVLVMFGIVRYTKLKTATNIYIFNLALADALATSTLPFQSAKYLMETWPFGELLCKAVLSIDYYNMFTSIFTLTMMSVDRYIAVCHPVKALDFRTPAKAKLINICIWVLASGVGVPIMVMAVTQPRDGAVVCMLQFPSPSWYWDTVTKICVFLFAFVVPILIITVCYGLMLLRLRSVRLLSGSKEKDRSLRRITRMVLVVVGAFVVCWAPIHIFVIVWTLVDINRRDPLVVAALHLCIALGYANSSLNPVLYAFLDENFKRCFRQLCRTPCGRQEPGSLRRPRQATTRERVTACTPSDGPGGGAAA
Kappa-type opioid receptor (Cavia porcellus), sequence (P41144 whole entry): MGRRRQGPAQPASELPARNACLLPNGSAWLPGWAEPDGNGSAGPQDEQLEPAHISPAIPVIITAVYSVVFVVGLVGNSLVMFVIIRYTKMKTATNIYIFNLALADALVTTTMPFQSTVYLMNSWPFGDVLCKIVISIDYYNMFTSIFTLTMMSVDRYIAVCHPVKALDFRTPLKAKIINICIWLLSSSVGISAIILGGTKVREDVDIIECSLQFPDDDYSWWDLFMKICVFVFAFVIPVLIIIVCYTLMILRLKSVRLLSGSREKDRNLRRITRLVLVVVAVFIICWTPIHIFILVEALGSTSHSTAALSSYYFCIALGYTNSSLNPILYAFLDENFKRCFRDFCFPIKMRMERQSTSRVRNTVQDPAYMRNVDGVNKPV
Kappa-type opioid receptor, sequence (P41144 whole entry): as above
Mu-type opioid receptor (Cavia porcellus, UniProt P97266), sequence (P97266 whole entry): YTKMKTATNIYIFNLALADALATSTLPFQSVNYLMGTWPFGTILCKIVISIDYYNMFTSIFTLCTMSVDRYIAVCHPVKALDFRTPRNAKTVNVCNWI
Mu-type opioid receptor (Cavia porcellus), sequence (P97266 whole entry): as above
Mu-type opioid receptor (Rattus norvegicus, UniProt P33535), sequence (P33535 whole entry): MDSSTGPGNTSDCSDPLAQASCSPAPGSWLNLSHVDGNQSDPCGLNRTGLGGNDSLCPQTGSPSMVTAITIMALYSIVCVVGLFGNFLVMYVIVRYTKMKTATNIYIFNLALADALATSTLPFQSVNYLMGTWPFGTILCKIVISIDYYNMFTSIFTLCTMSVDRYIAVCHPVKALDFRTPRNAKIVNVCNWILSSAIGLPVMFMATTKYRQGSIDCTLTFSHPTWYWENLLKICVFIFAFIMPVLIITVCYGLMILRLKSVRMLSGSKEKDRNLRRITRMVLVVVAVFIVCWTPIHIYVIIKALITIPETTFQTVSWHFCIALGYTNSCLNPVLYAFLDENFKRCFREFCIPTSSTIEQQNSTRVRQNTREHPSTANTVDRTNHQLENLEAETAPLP
Delta-type opioid receptor (Rattus norvegicus, UniProt P33533), sequence (P33533 whole entry): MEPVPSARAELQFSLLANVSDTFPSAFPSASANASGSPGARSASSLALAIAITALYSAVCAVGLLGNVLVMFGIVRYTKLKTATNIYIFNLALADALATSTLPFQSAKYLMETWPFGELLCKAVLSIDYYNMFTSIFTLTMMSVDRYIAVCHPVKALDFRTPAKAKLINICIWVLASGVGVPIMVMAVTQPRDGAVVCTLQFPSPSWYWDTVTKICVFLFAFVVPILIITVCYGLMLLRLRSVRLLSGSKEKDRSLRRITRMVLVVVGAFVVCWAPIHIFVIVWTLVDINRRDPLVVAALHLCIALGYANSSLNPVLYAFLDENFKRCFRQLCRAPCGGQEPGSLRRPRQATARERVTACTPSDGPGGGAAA
Delta-type opioid receptor (Mus musculus, UniProt P32300), sequence (P32300 whole entry): as the sequence (P32300 whole entry) above

On to `Cc1cc(C(N)=O)cc(C)c1C[C@H](C)C(=O)N[C@@H]1CSSC[C@H](C(N)=O)NC(=O)[C@H](Cc2ccc([N+](=O)[O-])cc2)NC(=O)CNC1=O` (X1-[dC]G[Phe(4-NO2)][dC]-NH2; disulfide 1-4), for which the Ke was found to be 1.24 nM in test [1], 18.9 nM in test [2] and 9.78 nM in test [3].

For the compound `Cc1cc(C(N)=O)cc(C)c1C[C@H](C)C(=O)N[C@H]1C(=O)NCC(=O)N[C@@H](Cc2ccc(F)cc2)C(=O)N[C@H](C(=O)N[C@@H](Cc2ccccc2)C(=O)O)C(C)(C)SSC1(C)C` (X1-[dPen]G[Phe(4-F)][Pen]F-OH; disulfide 1-4), the Ke is 1170 nM in test [1], 9980 nM in test [2] and 0.326 nM in test [3].

The Ki is a dissociation constant, usually derived from enzyme kinetics or from competition with a known ligand. Consider `CC[C@H](C)[C@H](NC(=O)[C@H](CCCNC(=N)N)NC(=O)[C@H](CCCNC(=N)N)NC(=O)[C@H](CC(C)C)NC(=O)[C@H](Cc1ccccc1)NC(=O)CNC(=O)CNC(=O)[C@@H](C)Cc1c(C)cc(C(N)=O)cc1C)C(=O)N[C@@H](CCCNC(=N)N)C(=O)N1CCC[C@H]1C(=O)N[C@@H](CCCCN)C(N)=O`, for which the values for the Ke in test [1], in test [2] and in test [3] were 401 nM, 5.96 nM and 843 nM, respectively. For the same compound, the Ki at Mu-type opioid receptor [4] is 29.6 nM; in test [5], 26 nM; in test [6], 27.2 nM.

`Cc1cc(O)cc(C)c1CCC(=O)N[C@@H]1CCCCNC(=O)NC[C@@H](C(N)=O)NC(=O)[C@H](Cc2ccccc2)NC(=O)CNC1=O`: the Ki came out at 15.5 nM on Mu-type opioid receptor [7] and 273 nM in test [8].

As for `Cc1cc(O)cc(C)c1C[C@H](N)C(=O)N(C)CC(=O)N[C@@H](Cc1ccccc1)C(=O)N[C@H](Cc1ccc2ccccc2c1)C(N)=O` (H-[Dmt][Sar]F[d2Nal]-NH2), the values for the Ke in test [1] and in test [3] were 2.34 nM and 305 nM, respectively.

Take `Cc1cc(O)cc(C)c1C[C@H](C)C(=O)N[C@H]1C(=O)NCC(=O)N[C@@H](Cc2ccc(F)cc2)C(=O)N[C@H](C(=O)N[C@@H](Cc2ccccc2)C(=O)O)C(C)(C)SSC1(C)C`: the Ke in test [1] amounted to 668 nM; in test [2], 4370 nM; in test [3], 0.785 nM. The results for the Ki (at Mu-type opioid receptor [4]; in test [5]; in test [6]) were 406 nM, 3710 nM and 2.32 nM, respectively.

Regarding `Cc1cc(O)cc(C)c1C[C@H](N)C(=O)N1CCC[C@H]1C(=O)N[C@@H](Cc1c[nH]c2ccccc12)C(=O)N[C@H](Cc1ccc2ccccc2c1)C(N)=O` [ANTANAL-1] (H-[Dmt]PW[d2Nal]-NH2), the Ki on Mu-type opioid receptor [7] is 2.38 nM.

By IC50 is commonly meant the concentration needed to halve the response being measured. For the compound `C[C@@H](O)[C@H](NC(=O)[C@H]1NC(=O)[C@H]([C@@H](C)O)NC(=O)[C@H](CCCN)NC(=O)[C@@H](Cc2c[nH]c3ccccc23)NC(=O)[C@H](Cc2ccc(O)cc2)NC(=O)[C@@H](NC(=O)[C@H](N)Cc2ccccc2)CSSC1(C)C)C(N)=O`, the IC50 at Mu-type opioid receptor [7] was 2.8 nM.

Regarding `Cc1cc(O)cc(C)c1C[C@H](C)C(=O)N[C@@H]1CSSC[C@H](C(N)=O)NC(=O)[C@H](Cc2ccc([N+](=O)[O-])cc2)NC(=O)CNC1=O`, the Ke was 1.48 nM in test [1], 6.41 nM in test [2] and 3.48 nM in test [3]. The Ki in test [5] was 92.8 nM.

For the compound `Cc1cc(O)cc(C)c1C[C@H](N)C(=O)N1CCC[C@H]1C(=O)N[C@@H](Cc1ccccc1)C(=O)N[C@H](Cc1ccc2ccccc2c1)C(N)=O` [ANTANAL-2] (H-[Dmt]PF[d2Nal]-NH2), the Ki at Mu-type opioid receptor [7] worked out at 1.52 nM.
